The record followed here is PubChem BioAssay.

The viability is a read-out of living cells in per cent, often relative to untreated cells. For orientation: inhibition means the change of the read-out against control, counted positive when it falls.

Experiment [1] in a line: reducers of endogenous Her2 protein level, primary screen, SKBR3 breast tumor cells, AlphaScreen, ATP viability (AID 461;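 active = Her2 level under about 52% in both replicate screens, with viability over 70% of control, limit read from the data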;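 as to Her2 level: lower value means less Her2 protein in the cells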;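 as to viability: percent of carrier control wells set as 100% viability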). To be noted: 18-24 h, measured here: SKBR3 viability, ATP luminescence, at 10 µM. On the technique in general: In Alpha technology, singlet oxygen from a donor bead excites a nearby acceptor bead.
In experiment [2] the target is Receptor tyrosine-protein kinase erbB-2 (Homo sapiens) (UniProt P04626). The description is as above. To be noted: 18-24 h, at 10 µM, stronger effect = lower value.
Receptor tyrosine-protein kinase erbB-2 (Homo sapiens), sequence (P04626 whole entry, looked up): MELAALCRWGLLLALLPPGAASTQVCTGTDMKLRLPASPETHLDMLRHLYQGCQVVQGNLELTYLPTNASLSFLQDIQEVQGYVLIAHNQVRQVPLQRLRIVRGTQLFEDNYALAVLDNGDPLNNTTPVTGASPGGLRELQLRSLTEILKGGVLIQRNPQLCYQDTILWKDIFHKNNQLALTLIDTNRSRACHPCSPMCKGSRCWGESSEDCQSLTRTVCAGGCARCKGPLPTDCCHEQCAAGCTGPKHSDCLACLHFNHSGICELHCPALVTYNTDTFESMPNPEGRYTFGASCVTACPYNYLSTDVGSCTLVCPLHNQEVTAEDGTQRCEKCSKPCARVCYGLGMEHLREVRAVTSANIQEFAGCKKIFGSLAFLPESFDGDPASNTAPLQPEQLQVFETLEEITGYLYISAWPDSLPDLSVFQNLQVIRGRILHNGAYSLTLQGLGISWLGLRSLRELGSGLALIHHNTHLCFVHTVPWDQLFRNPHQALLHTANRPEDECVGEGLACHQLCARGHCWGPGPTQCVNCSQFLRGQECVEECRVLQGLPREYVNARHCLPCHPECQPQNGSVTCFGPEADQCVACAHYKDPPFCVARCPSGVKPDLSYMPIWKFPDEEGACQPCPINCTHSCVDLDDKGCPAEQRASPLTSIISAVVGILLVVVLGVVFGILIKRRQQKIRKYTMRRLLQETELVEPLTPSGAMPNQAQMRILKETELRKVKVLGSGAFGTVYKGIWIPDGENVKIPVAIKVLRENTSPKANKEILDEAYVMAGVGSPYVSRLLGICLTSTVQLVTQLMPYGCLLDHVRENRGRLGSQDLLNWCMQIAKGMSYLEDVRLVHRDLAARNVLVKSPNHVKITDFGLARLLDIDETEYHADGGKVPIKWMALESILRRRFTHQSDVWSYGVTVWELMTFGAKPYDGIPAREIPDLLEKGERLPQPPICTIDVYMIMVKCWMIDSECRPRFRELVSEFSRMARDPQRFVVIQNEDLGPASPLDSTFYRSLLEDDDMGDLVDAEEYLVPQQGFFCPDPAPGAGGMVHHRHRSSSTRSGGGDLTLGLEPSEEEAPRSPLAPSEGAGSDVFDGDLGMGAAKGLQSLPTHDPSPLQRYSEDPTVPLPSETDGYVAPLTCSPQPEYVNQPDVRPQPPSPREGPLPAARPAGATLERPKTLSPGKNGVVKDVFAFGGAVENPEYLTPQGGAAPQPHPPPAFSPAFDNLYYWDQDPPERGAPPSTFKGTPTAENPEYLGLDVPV
Experiment [3] can be described thus: SK-BR-3 cell growth inhibitors, pilot screen, 24 h, human (AID 572).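 Also: compound exposure lasted between 18 and 24 h rather than exactly 24 h; 100% = carrier-treated control wells.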 To be noted: SK-BR-3 viability, CellTiter-Glo luminescence, at 10 µM, stronger effect = lower value. For orientation: ATP-based viability assays read luminescence as a measure of living cells.
A short description of experiment [4]: HUVEC growth inhibition – cell-based, human, primary screen (AID 575;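 active = viability at or below 30% in both replicate assays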;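 also: 100% = median of untreated cell wells with 0.1% DMSO on each plate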). The note with it: HUVEC proliferation, CellTiter-Glo luminescence, 72 h; at 10 µM; stronger effect = lower value. In outline: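 Assay system: Primary human umbilical vein endothelial cells | Quantity: 1250 cells per well | Medium: Supplemented EBM, 2% fetal bovine serum | Detection: CellTiter-Glo luminescence measuring cellular ATP | Read-out: % viability vs DMSO wells | Plate: Collagen-coated 384-well format | Times: 72 h exposure, 37 °C, 5% CO2, 30 min RT equilibration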

Experiment [5] in a line: growth inhibitors of H69AR lung tumor, primary screen, human, duplicate replicates (AID 580;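 active = viability at or under a set limit in both replicates, limit being median viability minus 3 SD, cut at about 48% in these data, passing the limit was not always enough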;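 also: 100% = mean luminescence of untreated wells and 0% = no signal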). The note with it: H69AR lung tumor cells viability, ATP luminescence, 72 h; at 10 µM; stronger effect = lower value.
The nature of experiment [6]: reversal of MRP1-mediated doxorubicin resistance, pilot screen, H69AR cells, doxorubicin co-treatment (AID 601;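 active = viability loss from added drug above about 55%, and viability with drug at most 40%, in both replicates, limit read from the data, passing the limit was not always enough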). The note with it: CellTiter-Glo, 72 h, at 10 µM; for differential viability (reversal): stronger effect = higher value.
Experiment [7] is described as follows: 384-well plate pilot, post-Golgi transport modulator project, inhibition of yeast transport mutant growth (AID 636; in the data active = inhibition above about 31%). The note with it: absorbance 615 nm, about 18 h, stronger effect = higher value.
Experiment [8] is described as follows: growth suppression of yeast trafficking mutant, preliminary HTS, modulators of trafficking downstream of Golgi apparatus project, 1536-format plate, OD 615 nm (AID 637; in the data active = inhibition above about 30%). To be noted: yeast transport mutant growth, absorbance 615 nm, 18 h; stronger effect = higher value.
[9] abbreviates: H69AR cells + 2 uM doxorubicin, measured here: viability with 2 uM doxorubicin, stronger effect = lower value.
Setting [10] is: H69AR cells, compound alone cytotoxicity.

Active and inactive are the calls of the source.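 The calls were made as follows, unless noted: active = viability at or below 10% of carrier control in both of two separate runs; inconclusive = viability at or below 10% in only one of the two runs; inactive = the rest.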

For `c1ccc(-n2ncc3c(N4CCCCC4)ncnc32)cc1`, the viability in experiment [1] is 105%; in experiment [3], 105% (inactive); in experiment [4], 59.4% (inactive); in experiment [5], 70% (inactive); in experiment [6] (setting [9]), 65.1%; in experiment [6] (setting [10]), 70%. For the same compound, in experiment [2], the Her2 level is 90.5% (inactive). Besides, the differential viability (reversal) in experiment [6] (H69AR cells + 2 uM doxorubicin) was 4.94% (inactive). Besides, the inhibition in experiment [7] is -3.6% (inactive); in experiment [8], -4.17% (inactive).

On to `COc1cc(-c2nc(-c3cccc(C(F)(F)F)c3)no2)cc(OC)c1OC`, for which the viability in experiment [1] is 102%; in experiment [3] it was 102% (inactive); in experiment [4], 94.4% (inactive); in experiment [5] it was 93.4% (inactive); in experiment [6] (setting [9]), 82.6%; in experiment [6] (setting [10]) it was 93.4%. Besides, in experiment [2], the Her2 level was 99.5% (inactive). For the same compound, the differential viability (reversal) in experiment [6] (H69AR cells + 2 uM doxorubicin) is 10.7% (inactive). The inhibition in experiment [7] is -1.87% (inactive); in experiment [8] it was -2.58% (inactive).

For `Cc1cc2c(nn1)CCC/C2=N\O`, the viability was 104% in experiment [1]; 104% (inactive) in experiment [3]; 123% (inactive) in experiment [4]; 95.6% (inactive) in experiment [5]; 91.8% in experiment [6] (setting [9]); 95.6% in experiment [6] (setting [10]). Also, in experiment [2], the Her2 level was 99% (inactive). For the same compound, the differential viability (reversal) in experiment [6] (H69AR cells + 2 uM doxorubicin) was 3.77% (inactive). In addition, the inhibition in experiment [7] was -4.47% (inactive); in experiment [8] it was 6.72% (inactive).

`CCOC(=O)c1[nH]c2ccc(Br)cc2c1NC(=O)CNC`: the viability in experiment [1] is 93%; in experiment [3], 93% (inactive); in experiment [4], 101% (inactive); in experiment [5] it was 87.3% (inactive); in experiment [6] (setting [9]), 87.5%; in experiment [6] (setting [10]) it was 87.3%. The Her2 level in experiment [2] was 99.5% (inactive). The differential viability (reversal) in experiment [6] (H69AR cells + 2 uM doxorubicin) was -0.115% (inactive). Also, the inhibition in experiment [7] was -2.37% (inactive); in experiment [8] it was 8.85% (inactive).

Regarding `O=C(O)CN(c1ccccc1)C1SC(=O)NC1=O` (stereo not given), the viability in experiment [1] is 85.5%; in experiment [3], 85.5% (inactive); in experiment [4], 98.5% (inactive); in experiment [5] it was 86.8% (inactive); in experiment [6] (setting [9]), 83.8%; in experiment [6] (setting [10]), 86.8%. Besides, the Her2 level in experiment [2] was 87.5% (inactive). In addition, the differential viability (reversal) in experiment [6] (H69AR cells + 2 uM doxorubicin) is 3.04% (inactive). The inhibition is -4.93% (inactive) in experiment [7] and 2.79% (inactive) in experiment [8].

For the compound `Cc1ncoc1C(=O)Nc1cccc(Cl)c1C`, the viability in experiment [1] was 104%; in experiment [3], 104% (inactive); in experiment [4], 113% (inactive); in experiment [5] it was 101% (inactive); in experiment [6] (setting [9]) it was 85.1%; in experiment [6] (setting [10]), 101%. In addition, the Her2 level in experiment [2] is 114% (inactive). In experiment [6] (H69AR cells + 2 uM doxorubicin), the differential viability (reversal) is 15.6% (inactive). In addition, the figures for the inhibition in experiment [7] and in experiment [8] were -3.78% (inactive) and 0.33% (inactive), respectively.

Regarding `COc1cc(OC)cc(-n2nnnc2SCC(=O)N2CCCC2)c1`, the viability was 87% in experiment [1]; 87% (inactive) in experiment [3]; 94.9% (inactive) in experiment [4]; 87.4% (inactive) in experiment [5]; 92% in experiment [6] (setting [9]); 87.4% in experiment [6] (setting [10]). Also, the Her2 level in experiment [2] was 79% (inactive). For the same compound, in experiment [6] (H69AR cells + 2 uM doxorubicin), the differential viability (reversal) was -4.62% (inactive). Besides, the inhibition in experiment [7] was -2.11% (inactive); in experiment [8], 0.36% (inactive).

Regarding `CCc1[nH]nc2c1C(c1ccncc1)C(C#N)=C(N)O2` (stereo not given), the viability in experiment [1] was 108%; in experiment [3], 108% (inactive); in experiment [4] it was 106% (inactive); in experiment [5], 95.9% (inactive); in experiment [6] (setting [9]), 99.8%; in experiment [6] (setting [10]) it was 95.9%. Also, in experiment [2], the Her2 level is 112% (inactive). For the same compound, the differential viability (reversal) in experiment [6] (H69AR cells + 2 uM doxorubicin) is -3.88% (inactive). In addition, the inhibition was -4.46% (inactive) in experiment [7] and -4.92% (inactive) in experiment [8].

Turning to `CCOC(=O)C1CCCN(C(=O)c2cc3c(C)nc4ccccc4c3o2)C1` (stereo not given), the viability is 86% in experiment [1]; 86% (inactive) in experiment [3]; 71.7% (inactive) in experiment [4]; 74.7% (inactive) in experiment [5]; 36.2% in experiment [6] (setting [9]); 74.7% in experiment [6] (setting [10]). The Her2 level in experiment [2] is 99% (inactive). Besides, the differential viability (reversal) in experiment [6] (H69AR cells + 2 uM doxorubicin) is 38.5% (inactive). For the same compound, the inhibition in experiment [7] was -1.87% (inactive); in experiment [8], 16.7% (inactive).

In the case of `O=C(Nc1ccccc1)c1ccc(NCC2CCCO2)c(S(=O)(=O)N2CCOCC2)c1` (stereo not given), the viability was 87% in experiment [1]; 87% (inactive) in experiment [3]; 102% (inactive) in experiment [4]; 90% (inactive) in experiment [5]; 85.7% in experiment [6] (setting [9]); 90% in experiment [6] (setting [10]). In experiment [2], the Her2 level was 95% (inactive). The differential viability (reversal) in experiment [6] (H69AR cells + 2 uM doxorubicin) was 4.29% (inactive). The inhibition was -3.16% (inactive) in experiment [7] and -5.87% (inactive) in experiment [8].

Take `CN1CC(=O)N(CC(=O)NCCc2ccc(F)cc2)c2ccccc2C1=O`: the viability in experiment [1] was 95%; in experiment [3], 95% (inactive); in experiment [4], 105% (inactive); in experiment [5] it was 90% (inactive); in experiment [6] (setting [9]), 93.6%; in experiment [6] (setting [10]), 90%. Besides, the Her2 level in experiment [2] was 90.5% (inactive). Also, the differential viability (reversal) in experiment [6] (H69AR cells + 2 uM doxorubicin) is -3.62% (inactive). The inhibition in experiment [7] was -6.36% (inactive); in experiment [8] it was 1.75% (inactive).

With `CCOC(=O)c1sc(C)c2c1NC(C)(c1cccs1)NC2=O` (stereo not given), the viability in experiment [1] is 105%; in experiment [3], 105% (inactive); in experiment [4], 83.6% (inactive); in experiment [5] it was 82.5% (inactive); in experiment [6] (setting [9]), 90.6%; in experiment [6] (setting [10]) it was 82.5%. The Her2 level in experiment [2] was 96.5% (inactive). In experiment [6] (H69AR cells + 2 uM doxorubicin), the differential viability (reversal) is -8.16% (inactive). The inhibition is -1.73% (inactive) in experiment [7] and -6.94% (inactive) in experiment [8].

As to `COc1ccc(-n2c(SCC(=O)Nc3ccc(C(=O)O)cc3)nnc2-c2cccs2)cc1`, the viability in experiment [1] was 112%; in experiment [3] it was 112% (inactive); in experiment [4], 99.4% (inactive); in experiment [5] it was 109% (inactive); in experiment [6] (setting [9]), 93.4%; in experiment [6] (setting [10]), 109%. The Her2 level in experiment [2] is 94% (inactive). In addition, in experiment [6] (H69AR cells + 2 uM doxorubicin), the differential viability (reversal) was 15.2% (inactive). The values for the inhibition in experiment [7] and in experiment [8] were -1.97% (inactive) and -4.36% (inactive), respectively.

Regarding `O=c1cc(CSc2ccccn2)c2ccccc2[nH]1`, the viability in experiment [1] was 91.5%; in experiment [3], 91.5% (inactive); in experiment [4], 85.2% (inactive); in experiment [5] it was 93.1% (inactive); in experiment [6] (setting [9]), 85.1%; in experiment [6] (setting [10]), 93.1%. In experiment [2], the Her2 level is 76% (inactive). The differential viability (reversal) in experiment [6] (H69AR cells + 2 uM doxorubicin) is 8.09% (inactive). Besides, the results for the inhibition in experiment [7] and in experiment [8] were -4.46% (inactive) and 4.13% (inactive), respectively.
